Columns and labels:
[1] = target: Protein kinase C theta type (Homo sapiens, UniProt Q04759); test: Binding affinity to GST-tagged PKCtheta expressed in Escherichia coli BL21(DE3) by fluorescence quenching
How it was run: (§1)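 Isolated C1B subdomain made in E. coli as GST fusion, purified on glutathione-Sepharose, GST removed by thrombin, then ammonium sulfate precipitation and Superdex 75 gel filtration. Excitation 280 nm, intrinsic emission at 350 nm as (F0-F)/F, Hill fit gives EC50.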

[2] = target: Protein kinase C delta type (Homo sapiens, UniProt Q05655); test: Binding affinity to GST-tagged PKCdelta expressed in Escherichia coli BL21(DE3) by fluorescence quenching; how it was run: as §1
Sequence of Protein kinase C delta type (Q05655 whole entry): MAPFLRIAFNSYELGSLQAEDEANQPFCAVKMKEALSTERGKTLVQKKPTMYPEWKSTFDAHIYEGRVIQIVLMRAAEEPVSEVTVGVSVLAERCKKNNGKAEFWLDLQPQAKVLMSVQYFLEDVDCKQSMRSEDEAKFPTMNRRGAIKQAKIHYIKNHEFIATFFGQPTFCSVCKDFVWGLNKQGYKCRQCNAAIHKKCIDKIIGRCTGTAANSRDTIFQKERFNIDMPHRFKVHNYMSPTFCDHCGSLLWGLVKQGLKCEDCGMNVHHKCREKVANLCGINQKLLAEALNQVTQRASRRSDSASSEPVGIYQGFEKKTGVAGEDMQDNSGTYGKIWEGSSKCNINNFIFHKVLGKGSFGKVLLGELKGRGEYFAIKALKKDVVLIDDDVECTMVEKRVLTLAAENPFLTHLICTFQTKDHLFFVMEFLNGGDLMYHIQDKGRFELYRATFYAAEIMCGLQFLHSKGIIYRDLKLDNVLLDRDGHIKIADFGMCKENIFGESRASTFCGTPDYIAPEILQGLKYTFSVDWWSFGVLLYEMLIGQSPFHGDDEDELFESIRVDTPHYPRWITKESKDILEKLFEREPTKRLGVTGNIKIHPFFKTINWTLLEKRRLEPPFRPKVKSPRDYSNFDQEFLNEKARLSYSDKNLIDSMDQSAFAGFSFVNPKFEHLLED

[3] = target: T1, Protein kinase C epsilon type (Homo sapiens, UniProt Q02156); test: Binding affinity to GST-tagged PKCepsilon expressed in Escherichia coli BL21(DE3) by fluorescence quenching; how it was run: as §1
T1 sequence (Q02156 whole entry): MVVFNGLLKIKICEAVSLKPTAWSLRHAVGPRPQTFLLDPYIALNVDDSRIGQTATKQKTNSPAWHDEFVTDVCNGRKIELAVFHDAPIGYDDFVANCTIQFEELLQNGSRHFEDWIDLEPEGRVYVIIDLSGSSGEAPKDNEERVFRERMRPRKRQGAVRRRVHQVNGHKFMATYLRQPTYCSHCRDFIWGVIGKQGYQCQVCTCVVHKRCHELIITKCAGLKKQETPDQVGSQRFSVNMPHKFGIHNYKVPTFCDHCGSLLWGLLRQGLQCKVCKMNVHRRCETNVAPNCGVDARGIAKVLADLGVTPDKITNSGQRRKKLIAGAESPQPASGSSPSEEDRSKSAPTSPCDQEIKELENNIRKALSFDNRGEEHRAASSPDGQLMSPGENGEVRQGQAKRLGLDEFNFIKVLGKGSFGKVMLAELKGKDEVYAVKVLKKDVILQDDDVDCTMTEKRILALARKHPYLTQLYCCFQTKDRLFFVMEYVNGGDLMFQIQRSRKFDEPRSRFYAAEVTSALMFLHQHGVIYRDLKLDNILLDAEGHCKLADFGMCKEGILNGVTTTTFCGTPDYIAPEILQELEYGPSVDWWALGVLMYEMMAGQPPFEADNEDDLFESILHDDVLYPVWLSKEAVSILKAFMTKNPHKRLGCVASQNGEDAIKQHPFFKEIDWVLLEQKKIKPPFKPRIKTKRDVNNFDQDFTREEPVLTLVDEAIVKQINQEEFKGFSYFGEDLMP

Sequence of Protein kinase C theta type (Q04759 whole entry, the tested form may be a part): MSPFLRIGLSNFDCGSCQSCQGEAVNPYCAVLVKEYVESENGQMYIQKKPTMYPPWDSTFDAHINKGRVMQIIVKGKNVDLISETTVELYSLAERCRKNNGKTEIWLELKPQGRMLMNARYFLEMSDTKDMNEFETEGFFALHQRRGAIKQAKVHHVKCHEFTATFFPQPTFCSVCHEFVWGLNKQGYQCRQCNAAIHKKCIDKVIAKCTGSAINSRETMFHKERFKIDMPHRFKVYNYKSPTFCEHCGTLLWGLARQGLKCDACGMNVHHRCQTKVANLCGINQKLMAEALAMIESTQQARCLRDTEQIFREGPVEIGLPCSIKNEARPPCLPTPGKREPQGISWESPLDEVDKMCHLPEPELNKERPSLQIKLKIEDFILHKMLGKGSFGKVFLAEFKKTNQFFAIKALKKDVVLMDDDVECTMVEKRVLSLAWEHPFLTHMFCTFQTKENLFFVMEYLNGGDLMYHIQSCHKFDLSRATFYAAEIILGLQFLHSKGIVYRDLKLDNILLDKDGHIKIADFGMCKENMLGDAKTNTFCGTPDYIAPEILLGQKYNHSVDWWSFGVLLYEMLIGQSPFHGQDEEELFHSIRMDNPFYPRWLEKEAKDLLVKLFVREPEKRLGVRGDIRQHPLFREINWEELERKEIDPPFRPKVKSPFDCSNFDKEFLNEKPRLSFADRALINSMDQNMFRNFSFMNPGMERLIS

CCCCCCCC/C=C\CCCCCCCC(=O)OC[C@H](CO)OC(=O)CCCCCCC/C=C\CCCCCCCC
EC50 [1]: 8.67 µM
EC50 [2]: 7.49 µM
EC50 [3]: 14.3 µM

O=C(/C=C(O)/C=C/c1ccc(O)c(O)c1)/C=C/c1ccc(O)c(O)c1
EC50 [1]: 6.57 µM
EC50 [2]: 12.5 µM
EC50 [3]: 11.1 µM

CCCCCCCCCCCCCCCCOc1ccc(/C=C/C(O)=C/C(=O)/C=C/c2ccc(O)c(OC)c2)cc1OC
EC50 [1]: 5.95 µM
EC50 [2]: 8.98 µM
EC50 [3]: 10.6 µM

COc1cc(/C=C/C(=O)CC(=O)/C=C/c2ccc(O)c(OC)c2)ccc1O [CURCUMIN]
EC50 [1]: 11.1 µM
EC50 [2]: 10.7 µM
EC50 [3]: 8.81 µM

CCCCCCCCCCCCCC(=O)O[C@@H]1[C@@H](C)[C@@]2(O)[C@@H](C=C(CO)C[C@]3(O)C(=O)C(C)=C[C@@H]23)[C@@H]2C(C)(C)[C@]12OC(C)=O [PHORBOL MYRISTATE ACETATE]
EC50 [1]: 3.19 µM
EC50 [2]: 5.17 µM
EC50 [3]: 5.56 µM

CCCCCCCC(=O)OC[C@H](CO)OC(=O)CCCCCCC
EC50 [1]: 5.24 µM

CCCCCCCCOc1ccc(/C=C/C(O)=C/C(=O)/C=C/c2ccc(O)c(OC)c2)cc1OC
EC50 [1]: 4 µM
EC50 [2]: 8.69 µM
EC50 [3]: 9.79 µM

Source: ChEMBL document CHEMBL1156910, “Binding of curcumin and its long chain derivatives to the activator binding domain of novel protein kinase C” (Bioorg Med Chem, 2010)
